MEKK2 mut-MEK5 – MEK5 binding signal on mutant MEKK2 PB1, primary screen, biochemical, multiplex bead flow cytometry, Alexa488-MEK5; percent response, % at 10 µM; AID 1530, 2009; Alexa488-MEK5 binding to MEKK2 mutant; 290,000 tested, 0.35% active; in the data active = percent response above about 24%, passing the limit was not always enough
VIM-2 inh – VIM-2 metallo-beta-lactamase inhibitors, primary screen, biochemical, epi-absorbance readout, Pseudomonas aeruginosa enzyme | purified VIM-2, nitrocefin hydrolysis, epi-absorbance fluorescence | inhibition, % at 5.6 µM | 290,000 tested, 0.89% active | AID 1527, 2009;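 active = inhibition above the mean of all tested compounds plus 3 SD, cutoff set per screening run, cut at about 7.5% in these data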;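 note: red hydrolysis product quenches plate fluorescence so inhibitors raise well fluorescence; 0% = enzyme with DMSO and 100% = DMSO without enzyme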
MEKK3 PB1 HTS – modulators of MEKK3-MEK5 PB1 binding, primary screen, biochemical, wildtype MEKK3, multiplex bead flow cytometry, Alexa488-MEK5 | Mitogen-activated protein kinase kinase kinase 3 (Homo sapiens), Q99759 | bead-based flow cytometry, Alexa488-MEK5 binding to MEKK3; actives lie on both sides; 0 = blocked by unlabeled MEK5, 100 = vehicle | binding response (% of control), % at 10 µM | 290,000 tested, 1.4% active;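 active = binding response more than 3 SD above or below the average of its plate-row segment, actives on both sides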;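 note: Alexa488 bead fluorescence after subtracting the streptavidin-only scavenger bead signal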
MEKK2 WT-MEK5 – modulators of MEK5 binding to wildtype MEKK2, primary screen, biochemical, multiplex bead flow cytometry, Alexa488-MEK5; Mitogen-activated protein kinase kinase kinase 2 (Homo sapiens), Q9Y2U5; Alexa488-MEK5 binding to MEKK2 WT; actives lie on both sides; binding response (% of control), % at 10 µM; 290,000 tested, 1.1% active; AID 1531, 2009; in the data active = binding response below about 67% or above about 130%
IMP-1 inh-1 – IMP-1 metallo-beta-lactamase inhibitors, primary screen, biochemical, epi-absorbance readout, Pseudomonas aeruginosa enzyme; metallo-beta-lactamase IMP-1 (Pseudomonas aeruginosa); inhibition, % at 5.6 µM; 290,000 tested, 0.45% active; purified IMP-1, nitrocefin hydrolysis, epi-absorbance fluorescence;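 active = inhibition above the mean plus 3 SD of all compounds in the same screening run, cut at about 4.5% in these data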;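 note: 0% = IMP-1 with DMSO and 100% = DMSO wells lacking enzyme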
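Test system: recombinant IMP-1 enzyme, purified / Medium: HEPES buffer pH 7.1 with ZnSO4 and Brij 35 / Doses: single dose, 5.6 µM / Times: 25 °C, 15 min preincubation, 25 min reaction / Detection: Epi-absorbance via hydrolysed-nitrocefin quenching of white-plate fluorescence, 480/530 nm, EDTA stop / Evaluation: percent inhibition from optical density relative to buffer-blank wells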
IMP-1 inh-2 – IMP-1 metallo-beta-lactamase inhibitors, confirmation, selectivity assay for selective VIM-2 inhibitor project, biochemical, epi-absorbance readout, triplicate; AID 1856, 2009; purified IMP-1, nitrocefin hydrolysis, epi-absorbance fluorescence; inhibition, % at 5.6 µM; shares compounds with VIM-2 inh; 1,300 tested, under 10 active; call rule not given here;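 note: 0% = enzyme with vehicle and 100% = vehicle without enzyme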
VIM-2 FRET ctr – VIM-2 inhibitors in FRET format, confirmation, artefact control for selective VIM-2 inhibitor project, biochemical, epi-absorbance artifact exclusion | shares compounds with VIM-2 inh | purified VIM-2, CCF2 FRET substrate hydrolysis | inhibition, % at 5.6 µM | 1,300 tested, 23% active | AID 1857, 2009;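 active = inhibition above the mean of all tested compounds plus 3 SD, cut at about 19% in these data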;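 note: 0% = VIM-2 plus DMSO and 100% = no enzyme wells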
TEM-1 inh – TEM-1 serine beta-lactamase inhibitors, counter-screen for VIM-2 inhibitor project, biochemical, epi-absorbance, HTS | Purified TEM-1, nitrocefin hydrolysis, epi-absorbance fluorescence | inhibition, % at 5.6 µM | 1,300 tested, 3% active | shares compounds with VIM-2 inh;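 active = inhibition above that campaign's mean inhibition plus 3 SD, cut at about 0.46% in these data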;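 note: 0% = TEM-1 with DMSO and 100% = TEM-1 with 100 µM potassium clavulanate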
Target sequence (P62593 whole entry, looked up): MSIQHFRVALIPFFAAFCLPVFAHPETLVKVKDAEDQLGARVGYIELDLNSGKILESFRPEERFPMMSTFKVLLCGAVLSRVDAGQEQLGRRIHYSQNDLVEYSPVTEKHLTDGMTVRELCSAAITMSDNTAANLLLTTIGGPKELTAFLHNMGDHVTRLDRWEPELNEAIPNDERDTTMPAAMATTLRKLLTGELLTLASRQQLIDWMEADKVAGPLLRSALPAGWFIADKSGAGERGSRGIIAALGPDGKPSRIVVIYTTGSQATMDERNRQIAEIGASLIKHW
VIM-2 inh conf – VIM-2 metallo-beta-lactamase inhibitors, confirmation, biochemical, epi-absorbance, hits shared with IMP-1 screen. shares compounds with VIM-2 inh. purified VIM-2, nitrocefin hydrolysis. inhibition, % at 5.6 µM. 1,300 tested, 96% active. AID 2187, 2009;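 active = inhibition of the VIM-2 beta-lactamase enzyme above about 11% from the earlier first-round screen, limit read from the data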;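 note: 0% = VIM-2 with DMSO and 100% = buffer wells without enzyme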
Numbers without * were called inactive; nt = not tested or not shown. Most compounds without a hit are left out; they make up all but 3.4% or so of the library.

SMILES	MEKK2 mut-MEK5	VIM-2 inh	MEKK3 PB1 HTS	MEKK2 WT-MEK5	IMP-1 inh-1	IMP-1 inh-2	VIM-2 FRET ctr	TEM-1 inh	VIM-2 inh conf
Cc1cccn2c(=O)c3cc(C(=O)NCc4ccco4)c(=N)n(C(C)C)c3nc12	-3.0	12.5*	94.0	95.0	-6.1	-4.1	-30.0	-4.8	27.0*
Cc1ccc(S(=O)(=O)N2CCC(C(=O)N[C@@H](C)C(=O)NC3CCCCC3)CC2)cc1	1.0	-1.0	101.0	104.0	-1.7	nt	nt	nt	nt
Cc1cc(-c2nn3c(-c4ccccc4)nnc3s2)c2ccccc2n1	7.0	12.7*	99.0	100.0	-3.9	-2.6	10.3	-3.9	35.4*
COc1ccc2c(c1)Cc1sc(NC(=O)c3cccs3)nc1-2	-1.0	-0.3	101.0	104.0	3.6	nt	nt	nt	nt
COC(=O)c1ccc(COc2ccc(/C=N/Nc3cccc(C(=O)O)c3)cc2)cc1	-3.0	-3.2	98.0	95.0	-4.3	nt	nt	nt	nt
CCCc1[nH][nH]c(=O)c1C(c1ccc(Cl)cc1)C(C#N)C#N (stereo not drawn)	3.0	12.5*	87.0	101.0	-3.0	-4.1	14.9	-6.5	0.2
CN1CCN(S(=O)(=O)c2ccc(NC(=S)NC(=O)C3CCC3)cc2)CC1	-1.0	-0.3	97.0	102.0	-1.4	nt	nt	nt	nt
O=C(CSc1nnc(NC(=O)c2c(F)cccc2F)s1)NCc1ccccc1	0.0	33.1*	104.0	103.0	-2.7	-3.5	55.8*	-3.8	38.4*
Cc1ccc(OCC(=O)N2CCOCC2)cc1C	-2.0	-1.0	95.0	97.0	-1.5	nt	nt	nt	nt
CC1(C)Cc2ccccc2-c2nc(NN)[nH]c(=O)c21	1.0	-0.8	102.0	103.0	-1.1	nt	nt	nt	nt
CCOC(=O)c1c(NC(C)=O)sc2c(OCCN(CC)CC)c(Br)ccc12	7.0	3.9	102.0	116.0	-2.2	nt	nt	nt	nt
CCCc1cc(=O)oc2c(C)c(OCC(=O)N3CCC[C@@H]3C(=O)O)ccc12	5.0	22.6*	102.0	109.0	-3.7	-2.5	41.0*	-4.7	23.7*
Cc1cc2c(cc1S(=O)(=O)N1CCN(c3cccc(C(F)(F)F)c3)CC1)OCC(=O)N2	-1.0	0.8	100.0	98.0	1.4	nt	nt	nt	nt
N#Cc1cc2c(=O)n3ccccc3nc2n(CCCn2ccnc2)c1=N	-1.0	45.1*	97.0	97.0	-0.2	-1.9	-10.1	-2.8	78.2*
O=[N+]([O-])c1cc(CN2CCN(c3ccccc3)CC2)c(O)c2ncccc12	0.0	-4.1	99.0	103.0	-4.9	nt	nt	nt	nt
O=C(O)c1ccccc1NS(=O)(=O)c1cccc(-n2sc3ccccc3c2=O)c1	-6.0	19.1*	102.0	97.0	-1.3	-2.9	-23.7	-6.7	16.7*
Cn1c2ccccc2c(=O)c2ccc(C#CC3(N)CCCCC3)cc21	4.0	27.6*	99.0	103.0	-2.8	-2.5	-0.5	-10.0	39.2*
CCN1CCN(c2cc3c(nn2)Oc2ccccc2N3C)CC1	-2.0	13.1*	90.0	92.0	-4.4	-3.0	11.1	-8.0	25.1*
COC(=O)CCC(=O)OC1(C)C(=O)C2=CN(CCCCO)C(c3ccc(OC)cc3)=CC2=C(Br)C1=O (stereo not drawn)	-6.0	-0.1	92.0	85.0	-2.5	nt	nt	nt	nt
CCN1CCN(C(=O)CSc2cc(=O)n(C)c3ccccc23)CC1	4.0	36.9*	101.0	101.0	-2.7	-2.1	-1.8	-4.5	56.4*
C/C(=N\NC(=S)NC(C)C)c1ccc(-n2ccnc2)cc1	-4.0	77.3*	97.0	99.0	-1.5	-1.7	-11.5	-7.4	86.4*
CNC(=S)N/N=C(\C)c1ccc(-n2ccnc2)cc1	1.0	23.4*	101.0	98.0	1.3	-3.8	-15.2	-7.3	43.0*
COCCC(=O)N1CCC(Oc2ccc(C(=O)NCCc3cnn(C)c3)cc2)CC1	-9.0	0.6	96.0	101.0	0.6	nt	nt	nt	nt
O=C(CCc1nc2ccccc2c(=O)[nH]1)OCCOc1ccc(Cl)cc1	-4.0	-1.1	102.0	99.0	-2.0	nt	nt	nt	nt
Cc1ccc(C(=O)NC2CCCCNC2=O)cc1C (stereo not drawn)	11.0	-1.9	109.0	108.0	-0.9	nt	nt	nt	nt
SMILES	MEKK2 mut-MEK5	VIM-2 inh	MEKK3 PB1 HTS	MEKK2 WT-MEK5	IMP-1 inh-1	IMP-1 inh-2	VIM-2 FRET ctr	TEM-1 inh	VIM-2 inh conf
CN1CCN(Cc2cc(COCc3ccccc3)c3cccnc3c2O)CC1	-1.0	12.4*	95.0	116.0	-2.4	-3.2	32.7*	-4.8	33.0*
O=C(COC(=O)c1ccc[nH]c1=O)NCCc1ccc(F)cc1	-2.0	-2.8	98.0	93.0	-2.2	nt	nt	nt	nt
CCCc1cc(NCCCN(C)C)n2c(nc3ccccc32)c1C#N	5.0	20.6*	101.0	109.0	-2.5	0.2	-0.5	2.0*	35.1*
CCN(CC)CCN(C(=O)c1ccc(S(=O)(=O)N(C)C2CCCCC2)cc1)c1nc2ccc(OC)cc2s1	5.0	-2.2	103.0	129.0	-0.9	nt	nt	nt	nt
CCCn1c(=N)c(S(=O)(=O)c2ccc(F)cc2)cc2c(=O)n3cccc(C)c3nc21	2.0	12.7*	98.0	92.0	-1.4	-0.9	-4.3	2.9*	27.1*
COC(=O)CNC(=O)c1ccc(C)s1	6.0	-2.6	103.0	105.0	-5.9	nt	nt	nt	nt
Cc1cc(OCC(=O)N2CCC[C@@H]2C(=O)O)c2c(C)c(C)c(=O)oc2c1	1.0	26.9*	100.0	99.0	-2.8	-2.9	50.7*	-5.2	32.6*
Cn1c2ccccc2c2nnc(SCC(=O)Nc3cccc(O)c3)nc21	-8.0	20.4*	91.0	94.0	-2.4	-2.3	3.5	-8.3	27.4*
Cc1ccc(NS(=O)(=O)c2ccc(Br)s2)nc1	0.0	-2.1	98.0	97.0	-3.1	nt	nt	nt	nt
CC(=O)c1ccc2c(c1)c(C#N)c1ccccc1[n+]2[O-]	-6.0	24.0*	92.0	96.0	2.2	-2.1	2.7	2.7*	28.1*
Cc1ccc(OCC(=O)NC(C)c2ccccc2)cc1 (stereo not drawn)	4.0	-3.1	94.0	103.0	-4.8	nt	nt	nt	nt
Cc1cccc(C)c1OCC(=O)OC/C(O)=C(\C#N)c1nc2ccccc2[nH]1	34.0	4.0	101.0	97.0	-1.9	nt	nt	nt	nt
O=C(CCOc1ccccc1)Nc1ccnn1C1CCN(Cc2ccccc2)CC1	9.0	-3.2	111.0	114.0	-3.2	nt	nt	nt	nt
CC(Oc1ccc2c3c(c(=O)oc2c1)CCCC3)C(=O)NCC(O)c1ccccc1 (stereo not drawn)	0.0	4.7	100.0	101.0	-1.3	nt	nt	nt	nt
CNC(=O)c1c(NC(=O)c2ccc(S(=O)(=O)N3CCCCC3C)cc2)sc2c1CCN(C)C2 (stereo not drawn)	5.0	22.1*	101.0	113.0	2.6	-3.0	1.8	-6.5	29.9*

Screening results from PubChem BioAssay.
